STAT1 inh: STAT1 signaling inhibition | NIH 3T3 STAT1-luciferase reporter, IFN-gamma, luminescence | inhibition, % at 5.5 µM | hit rate 0.35% among 200,000;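 active = inhibition above a set limit, the mean inhibition across all tested compounds plus 3 SD, cut at about 34% in these data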
bCat nuc transl: alters nuclear translocation of beta-catenin in HeLa cells; nuclear translocation activity, % at 5 µM; immunofluorescence imaging; hit rate 0.3% among 190,000;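 active = nuclear translocation activity above 50% at 5 µM, with a well cell count of 50 or more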;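 note: per-cell ratio of nuclear to cytoplasmic median beta-catenin stain intensity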
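Test system: human HeLa cell line; Doses: 5 µM primary, 0.02–20 µM confirmation; Incubation: 24 h compound exposure, 37°C; Detection: beta-catenin immunofluorescence imaging with DAPI; Read-out: beta-catenin nuclear/cytoplasmic ratio, % activation.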
MT stabilizer: stabilizes microtubules in HeLa cells; HeLa tubulin immunostaining HCS, 24 h; share of cells brighter than vehicle mean+2SD; % tubulin-high responders, % at 10 µM; hit rate 0.83% among 200,000; AID 2205;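 active = plate Z-score above 3 for both tubulin-high and condensed-nucleus cell shares, with cell loss under 80%, at 10 µM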;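 note: anti alpha tubulin signal scored within the nucleus-defined area of each cell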
STAT3 blocker: reduces IL-6 driven STAT3 reporter signal; U3A cells, IL-6 STAT3-luciferase reporter, luminescence; host cell line lacks STAT1; inhibition, % at 5.5 µM; AID 862; hit rate 0.89% among 190,000;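 active = inhibition above the mean inhibition across all screened compounds plus 3 SD, cut at about 44% in these data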
STAT3 act-1: activators of IL-6 induced STAT3 signaling; activation (% of control), % at 5.6 µM; AID 871; U3A cells, IL-6 STAT3-luciferase reporter, luminescence; 100% = signal with IL-6 EC80 alone; hit rate 0.91% among 190,000;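 active = activation above the screen-wide mean of compound activation plus 3 SD, cut at about 130% in these data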
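Test system: human U3A cells carrying STAT3-luciferase construct; control set: IL-6-only wells as 100% reference; timing: compound pre-incubation 1 h before IL-6, then 6 h stimulation at 37 °C; also added: IL-6 stimulus at 33 ng/mL final; evaluation: % activation versus median of IL-6-stimulated wells; detection: reporter luminescence signal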
STAT3 act-2: STAT3 activation, confirmation assay; hit rate 64% among 1,200; U3A STAT3-luciferase reporter, IL-6 potentiation, luminescence; U3A cells lack STAT1; 100 means same as IL-6 alone; potentiation (% of control), % at 5.7 µM; shares compounds with STAT3 act-1;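 active = percent activation of the STAT3 luciferase reporter above a set limit taken from the earlier primary screen, cut at about 130% in these data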
NFkB act STAT3ct: activates NF-kappaB, counter-screen to STAT3 activators; hit rate 11% among 1,200; shares compounds with STAT3 act-1; human cells, NF-kappaB reporter activation; activation (% of control), % at 5.7 µM; in the data active = activation above about 120%;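 note: reporter induced by TNF-alpha stimulation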
STAT1 act: counter-screen for STAT3 activators: STAT1 activation. shares compounds with STAT3 act-1. NIH 3T3 STAT1-luciferase reporter, IFN-gamma, luminescence. activation (% of control), % at 5.7 µM. hit rate 13% among 1,200. AID 1318;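 active = activation above the solvent-only control well mean plus 3 SD, set per screening run, cut at about 120% in these data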
Numbers stand for hits; n = inactive; x = no result given. In the library only some 2.4% were active in any assay of this set; here they are far more common.

SMILES | STAT1 inh | bCat nuc transl | MT stabilizer | STAT3 blocker | STAT3 act-1 | STAT3 act-2 | NFkB act STAT3ct | STAT1 act
Cc1ccc(-c2nc(NCCN3CCOCC3)c3ccccc3n2)cc1 | n | n | n | n | 180.8 | 168.5 | n | n
O=C1CC(c2ccccc2Cl)=NN(c2ncnc3ccccc23)C1=O | n | n | n | n | 148 | 146 | n | n
CN1/C(=C\C(=O)C[n+]2cccc(C(N)=O)c2)C(C)(C)c2ccccc21 | n | n | n | n | n | x | x | x
COc1ccccc1C(=O)NNC(=O)C(=O)NC(C)(C)C | n | n | n | n | 143.3 | 144.3 | n | n
Cc1ccc(NC(=O)NNc2cccc(Cl)n2)cc1 | n | x | n | n | n | x | x | x
O=C(c1cccs1)N1CCCC(c2nc3c(nnn3Cc3ccccc3)c(=O)[nH]2)C1 (stereo unspecified) | x | n | x | x | x | x | x | x
CCOC(=O)C1=C(CSc2nc(-c3ccccc3)ccc2C#N)OC(N)=C(C#N)C1c1cccnc1 (stereo unspecified) | n | x | n | n | 137 | n | n | n
O=C1OC(c2cccc([N+](=O)[O-])c2)C2(CCCC2)C(=O)C12CCCCC2 (stereo unspecified) | n | n | n | n | n | x | x | x
O=C(c1ccccc1)N1CCCC(c2nc3c(nnn3Cc3ccccc3)c(=O)[nH]2)C1 (stereo unspecified) | n | n | n | n | 148 | n | n | n
CCOC(=O)n1c(O)c(N=NC(N)=S)c2cc(C)ccc21 | x | n | x | x | x | x | x | x
COc1cc(C2SCC(=O)N2c2nnc(C34CC5CC(CC(C5)C3)C4)s2)cc(OC)c1OC (stereo unspecified) | n | n | n | n | 165 | 142 | n | n
c1ccc(Oc2ccc(-c3ccn[nH]3)cc2)cc1 | x | n | x | x | x | x | x | x
CCCCCOP(=O)(OCCCCC)C1(NS(=O)(=O)c2ccccc2)C=CC(=O)c2ccccc21 (stereo unspecified) | n | n | n | n | 137 | n | n | n
CC1(C)c2ssc(=S)c2-c2ccccc2N1C(=O)c1ccco1 | n | n | n | n | n | x | x | x
COc1ccccc1C(=O)NNC(=S)Nc1ccccc1 | n | n | n | n | 138.9 | 145.8 | n | n
Cc1c(C(=O)Nc2ccncc2)oc2ccccc12 | n | n | n | n | n | x | x | x
Cc1cccc(C2c3[nH]c4ccccc4c3CCN2C(=O)c2cc(CC(C)C)nc(C)n2)n1 (stereo unspecified) | n | n | n | n | 152.5 | 150.5 | n | n
Nc1nnc(CC(=O)Nc2ccccc2)s1 | x | n | x | x | x | x | x | x
NNC(=O)c1ccc2ccccc2n1 | n | n | n | n | 144.1 | 140.6 | n | n
COc1ccc(N(C(C)=O)c2nc(C)cc(C)c2C#N)c(OC)c1 | n | n | n | n | 154 | 157 | n | n
O=C(NNc1cccc([N+](=O)[O-])c1)/C(=C\c1cccnc1)NC(=O)c1ccccc1 | x | n | x | x | x | x | x | x
COCCn1c(N)c(C(=S)NC(=O)c2cccs2)c(=O)[nH]c1=O | x | n | x | x | x | x | x | x
CC1=NN(c2nc(-c3ccc(C)cc3)cs2)C(=O)C1N=Nc1ccc2ccccc2c1 (stereo unspecified) | n | n | n | n | 150.1 | 141.8 | n | n
COC(=O)NNC(=O)c1ccccc1OC | n | n | n | n | 148.4 | 166.1 | n | n
COc1ccc(NC(=O)c2sc(SCc3ccccc3)nc2N)cc1 | n | n | n | n | n | x | x | x
O=C(c1ccc(S(=O)(=O)NCC2CCCO2)cc1)N1CCc2ccccc21 (stereo unspecified) | n | x | n | n | n | x | x | x
COC(=O)c1c(NC(=O)CN2CCN(c3ccccc3OC)CC2)c2c(C)cccc2n1C | n | n | n | n | n | x | x | x
O=S(=O)(NC1c2cccc3cccc(c23)C1N1CCNCC1)c1ccccc1 (stereo unspecified) | n | n | n | n | n | x | x | x
CC(=O)n1cc(Nc2ccccc2C(=O)O)c2ccccc21 | n | n | n | n | 156 | 162 | n | n
O=C(CSc1ccccc1)NCCSCc1ccccc1 | n | n | n | n | n | x | x | x

High-throughput results as filed in PubChem BioAssay.
